# Active and inactive are the calls of the source. The rule behind the calls is not given here.
# Tests used:
# [1] = target: Plasmepsin II (Plasmodium falciparum) (UniProt P46925); assay: Inhibition of Plasmodium falciparum plasmepsin-2 expressed in Escherichia coli BL21 (DE3) at 1 uM after 30 min by FRET assay
# [2] = target: Plasmepsin II (Plasmodium falciparum) (UniProt P46925); assay: Inhibition of Plasmodium falciparum plasmepsin-2 expressed in Escherichia coli BL21 (DE3) at 1 uM after 1 to 2 hrs
# [3] = target: Plasmepsin II (Plasmodium falciparum) (UniProt P46925); assay: Inhibition of Plasmodium falciparum plasmepsin-2 expressed in Escherichia coli BL21 (DE3) assessed as residual activity at 1 uM measured after overnight dialysis by spun column chromatography
# [4] = test system: Plasmodium falciparum; assay: Antiplasmodial activity against Plasmodium falciparum 3D7 trophozoites infected in human erythrocytes assessed as [3H]hypoxanthine incorporation into nucleic acid after 30 hrs by beta-scintillation counting; format: functional, organism-based
# [5] = test system: Plasmodium falciparum; assay: Antiplasmodial activity against Plasmodium falciparum assessed as inhibition of parasite growth at 20 uM; format: functional
# [6] = Selectivity ratio of Ki for human cathepsin D to Ki for Plasmodium falciparum recombinant plasmepsin-2
# [7] = test system: Plasmodium falciparum; assay: Antiplasmodial activity against Plasmodium falciparum infected in human erythrocytes assessed as inhibition of parasite growth; format: functional; conditions: read-out: ED50 (the source's name)
# [8] = Selectivity ratio of IC50 for human cathepsin D to IC50 for Plasmodium falciparum plasmepsin-2 expressed in Escherichia coli BL21 (DE3)
# [9] = target: T1, Plasmepsin II (Plasmodium falciparum, UniProt P46925); assay: Competitive inhibition of Plasmodium falciparum plasmepsin-2 expressed in Escherichia coli BL21 (DE3) after 30 min by FRET assay
# Method in brief: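 Recombinant mature Plm II from inclusion bodies, refolded and activated in 0.1 M sodium citrate pH 4.7, stored in 20 mM Tris-HCl pH 8.5 with 0.25 M NaCl. FRET assay in NaOAc buffer pH 5.0 using 2.5 nM enzyme and 1 μM DABCYL-Glu-Arg-Nle-Phe-Leu-Ser-Phe-Pro-EDANS substrate. Inhibitor, enzyme and substrate incubated 30 min at 37 C; EDANS fluorescence read at excitation 336 nm.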
# [10] = target: Plasmepsin II (Plasmodium falciparum) (UniProt P46925); assay: Inhibition of Plasmodium falciparum plasmepsin-2 expressed in Escherichia coli BL21 (DE3) at compound to substrate ratio of 1:1 to 1: 5 after 2 hrs by FRET assay
# [11] = target: Cathepsin D (Homo sapiens, UniProt P07339); assay: Inhibition of human cathepsin D after 30 mins by FRET assay
# [12] = test system: CHO; assay: Cytotoxicity against CHO cells at 100 ug/mL after 24 hrs by MTS assay; format: cell-based, Cricetulus griseus; conditions: chinese hamster
# [13] = target: Plasmepsin II (Plasmodium falciparum) (UniProt P46925); assay: Irreversible inhibition of Plasmodium falciparum plasmepsin-2 expressed in Escherichia coli BL21 (DE3) at 1 uM measured after overnight dialysis by spun column chromatography
# [14] = target: T1, Plasmepsin II; assay: Inhibition of Plasmodium falciparum plasmepsin-2 expressed in Escherichia coli BL21 (DE3) after 40 min by Kitz-Wilson plot analysis
# [15] = test system: CHO; assay: Cytotoxicity against CHO cells at 10 uM after 24 hrs by MTS assay; format: cell-based, Cricetulus griseus; conditions: chinese hamster
# [16] = test system: CHO; assay: Cytotoxicity against CHO cells at 250 ug/mL after 24 hrs by MTS assay; format: cell-based, Cricetulus griseus; conditions: chinese hamster
# [17] = target: T1, Plasmepsin II; assay: Inhibition of Plasmodium falciparum plasmepsin-2
# [18] = Selectivity ratio of Ki for human cathepsin D to Ki for Plasmodium falciparum plasmepsin-2
# T1 sequence (P46925 whole entry): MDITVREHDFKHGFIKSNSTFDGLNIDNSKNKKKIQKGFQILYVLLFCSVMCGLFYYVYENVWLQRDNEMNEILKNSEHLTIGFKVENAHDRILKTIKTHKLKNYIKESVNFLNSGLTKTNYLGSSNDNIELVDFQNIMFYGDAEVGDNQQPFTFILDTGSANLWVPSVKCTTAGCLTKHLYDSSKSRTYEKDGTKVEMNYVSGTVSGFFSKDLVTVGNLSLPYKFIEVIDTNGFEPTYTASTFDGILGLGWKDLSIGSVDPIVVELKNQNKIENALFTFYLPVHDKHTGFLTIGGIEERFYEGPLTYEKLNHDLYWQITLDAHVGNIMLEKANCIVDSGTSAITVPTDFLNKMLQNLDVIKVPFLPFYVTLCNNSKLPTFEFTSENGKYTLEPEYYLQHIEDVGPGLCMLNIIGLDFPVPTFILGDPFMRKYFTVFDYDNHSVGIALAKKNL
# Cathepsin D, sequence (P07339 65-162 limits assumed): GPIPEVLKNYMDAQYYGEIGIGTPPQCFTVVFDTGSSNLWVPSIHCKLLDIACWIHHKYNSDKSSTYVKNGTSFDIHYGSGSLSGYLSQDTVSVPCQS
# Cathepsin D, sequence (P07339 169-412 limits assumed): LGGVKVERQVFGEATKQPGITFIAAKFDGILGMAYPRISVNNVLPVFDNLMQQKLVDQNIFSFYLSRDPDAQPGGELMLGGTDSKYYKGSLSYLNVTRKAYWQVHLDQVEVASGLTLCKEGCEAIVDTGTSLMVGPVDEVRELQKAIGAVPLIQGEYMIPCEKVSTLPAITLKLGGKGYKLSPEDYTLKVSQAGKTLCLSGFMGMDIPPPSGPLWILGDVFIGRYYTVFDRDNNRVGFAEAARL
# Plasmepsin II (Plasmodium falciparum), sequence (P46925 125-453 limits assumed): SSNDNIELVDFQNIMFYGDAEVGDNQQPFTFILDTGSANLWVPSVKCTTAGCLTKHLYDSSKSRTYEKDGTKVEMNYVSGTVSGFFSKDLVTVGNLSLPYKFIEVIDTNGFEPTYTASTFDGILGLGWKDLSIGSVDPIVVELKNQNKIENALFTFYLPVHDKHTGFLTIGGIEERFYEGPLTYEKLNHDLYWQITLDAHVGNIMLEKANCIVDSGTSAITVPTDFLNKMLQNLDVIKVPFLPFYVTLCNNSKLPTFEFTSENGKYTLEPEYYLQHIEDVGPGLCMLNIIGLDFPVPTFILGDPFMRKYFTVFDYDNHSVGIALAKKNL
inhibition [1],inhibition [2],Activity [3],IC50 [4],Ratio IC50 [8],IC50 [9],IC50 [11],inhibition [13],Compound,Activity [15],also measured
,,,5 µM,,,,,CC(C)C[C@H](NC(=O)[C@H](C)NC(=O)C[C@H](O)[C@H](Cc1ccccc1)NC(=O)[C@@H](NC(=O)c1ccccn1)C(C)C)C(N)=O,,inhibition at 20 µM [5]: 54%; Ratio Ki [6]: 38
Active,76.9%,,,3.3,28 nM,50 nM,Active,CC(C)C[C@H](NC(=O)[C@H](CCl)NC(=O)C[C@H](O)[C@H](Cc1ccccc1)NC(=O)[C@@H](NC(=O)c1ccccn1)C(C)C)C(N)=O,Non-toxic,inhibition [10]: Active; Activity [12]: Non-toxic; Ki [14]: 35.7 nM; Activity [16]: Non-toxic
Active,76.9%,,7.7 µM,,333 nM,50 nM,Active,C#CC[C@H](NC(=O)C[C@H](O)[C@H](Cc1ccccc1)NC(=O)[C@@H](NC(=O)c1ccccn1)C(C)C)C(=O)N[C@@H](CC(C)C)C(N)=O,Non-toxic,inhibition [10]: Active; Ki [14]: 333 nM
,,,5 µM,,,,,Cc1cccc(C)c1OCC(=O)N[C@@H](Cc1ccccc1)[C@@H](O)C[C@H](CC(C)C)NC(=O)[C@H](C(C)C)N1CCCNC1=O,,Ki [17]: 357 nM; Ratio Ki [18]: 10

# Further lines, the molecule ahead of its results:
Compound,inhibition [1],inhibition [2],Activity [3],IC50 [4],Ratio IC50 [8],IC50 [9],IC50 [11],inhibition [13],Activity [15],also measured
CC(C)CC(=O)N[C@H](C(=O)N[C@H](C(=O)N[C@@H](CC(C)C)[C@@H](O)CC(=O)N[C@@H](C)C(=O)N[C@@H](CC(C)C)[C@@H](O)CC(=O)O)C(C)C)C(C)C,82.8%,97.8%,85.2%,,,,,,,
Cc1ccc(-c2ccc(C[C@H](NC[C@H](O)[C@H](Cc3ccccc3)NC(=O)[C@@H](NC(=O)c3ccccn3)C(C)C)C(N)=O)cc2)cc1,,,,5 µM,,,,,,EC50 [7]: 1600 nM
CC(C)C[C@H](NC(=O)[C@H](CC#N)NC(=O)C[C@H](O)[C@H](Cc1ccccc1)NC(=O)[C@@H](NC(=O)c1ccccn1)C(C)C)C(N)=O,88.2%,76.9%,88%,,1.4,141 nM,50 nM,inactive,Non-toxic,
C#CCNC(=O)[C@H](Cc1ccccc1)NC(=O)C[C@H](O)[C@H](Cc1ccccc1)NC(=O)[C@@H](NC(=O)c1ccccn1)C(C)C,Active,76.9%,36.1%,9.2 µM,10.6,22 nM,50 nM,inactive,Non-toxic,
CC(C)C[C@H](NC(=O)[C@H](C)NC(=O)C[C@H](O)[C@H](COCc1ccc(Br)cc1)NC(=O)[C@@H](NC(=O)c1ccccn1)C(C)C)C(N)=O,,,,5 µM,,,,,,Ki [17]: 0.5 nM
